Our source for the IC50 values is BindingDB's records for doi:10.1016/j.bmc.2012.11.002 (China Pharmaceutical University, 2012).

The assay has as its target Tissue factor (Homo sapiens, UniProt P13726). Nature of the assay: Inhibition of tissue factor procoagulant activity in LPS-stimulated human THP1 cells preincubated for 1 hr before LPS addition measured after 5 hrs. In outline:
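THP-1 cells grown in RPMI-1640 with 10% heat-inactivated FCS, 37 °C, 5% CO2. Cells at 1 × 10⁶/mL pretreated 1 h with compound or 0.1% DMSO vehicle, then given 500 ng/mL LPS for 5 h. Cells were pelleted, resuspended, frozen/thawed three times, and the lysate incubated with prothrombin complex plus CaCl₂ (pH 7.3) 15 min at 37 °C. Factor Xa chromogenic substrate (0.5 mM) with EDTA was added and A405 read.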

Chain of Tissue factor (P13726 whole entry): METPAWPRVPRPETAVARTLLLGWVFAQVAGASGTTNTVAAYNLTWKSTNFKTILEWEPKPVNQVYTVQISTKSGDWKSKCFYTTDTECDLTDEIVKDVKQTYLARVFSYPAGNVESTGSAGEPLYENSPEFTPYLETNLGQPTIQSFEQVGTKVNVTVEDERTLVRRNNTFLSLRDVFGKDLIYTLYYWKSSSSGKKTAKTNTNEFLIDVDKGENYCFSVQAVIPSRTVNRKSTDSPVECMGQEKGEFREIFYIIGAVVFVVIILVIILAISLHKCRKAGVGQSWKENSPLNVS

For `COc1ccc2c(c1O[C@@H]1O[C@H](CO)[C@@H](O)[C@H](O)[C@H]1O)CN1CCc3cc4c(cc3[C@H]1C2)OCO4`, the IC50 (commonly the concentration needed to halve the response being measured) amounted to 8.8 nM.

`COc1cc(/C=C/C(=O)Oc2c(OC)ccc3c2CN2CCc4cc5c(cc4C2C3)OCO5)ccc1OC(C)=O` (centres undefined) gave an IC50 of 202 nM. The value for `COc1ccc2c(c1O)CN1CCc3cc4c(cc3[C@@H]1C2)OCO4` was 36 nM; that for `COc1cc2c(cc1OC)[C@@H]1Cc3ccc(OC)c(O[C@@H]4O[C@H](CO)[C@@H](O)[C@H](O)[C@H]4O)c3CN1CC2` was 17 nM; that for `CCC(=O)Oc1c(OC)ccc2c1CN1CCc3cc4c(cc3C1C2)OCO4` (centres undefined) was 119 nM.

For `COc1cc2c(cc1OC)C1Cc3ccc(OC)c(OC)c3CN1CC2` (centres undefined) [2,3,9,10-Tetramethoxy-5,8,13,13a-tetrahydro-6H-isoquino[3,2-a]isoquinoline], it took 15 nM to reach half-maximal inhibition (IC50). `COc1ccc2c(c1OC(=O)/C=C/c1ccccc1)CN1CCc3cc4c(cc3C1C2)OCO4` (centres undefined) gave an IC50 of 3.8 nM. Compared with the last compound, the IC50 is about 3.9-fold lower.

The compound `CCCCCC(=O)Oc1c(OC)ccc2c1CN1CCc3cc4c(cc3C1C2)OCO4` (centres undefined) yielded an IC50 of 1500 nM. Against the preceding compound, the IC50 is about 390-fold higher. Take `COc1cc2c(cc1OC)C1Cc3ccc(OC)c(O)c3CN1CC2` (centres undefined): the IC50 is 187 nM. `COc1ccc2c(c1OC(C)=O)CN1CCc3cc4c(cc3C1C2)OCO4` (centres undefined) had an IC50 of 63 nM. In turn, `COc1ccc2c(c1OC(=O)c1ccccc1)CN1CCc3cc4c(cc3C1C2)OCO4` (centres undefined) showed an IC50 of 377 nM. The value for `COc1cc2c(cc1OC)[C@@H]1Cc3ccc(OC)c(OC)c3CN1CC2` [(-)-Tetrahydropalmatine] was 23 nM.

In turn, `COc1ccc2c(c1O[C@@H]1O[C@H](CO)[C@@H](O)[C@H](O)[C@H]1O)CN1CCc3cc4c(cc3[C@@H]1C2)OCO4` had an IC50 of 39 nM. As for `COc1cc2c(cc1OC)[C@@H]1Cc3ccc(O)c(OC)c3CN1CC2` [(-)-Corydalmine], it took 152 nM to reach half-maximal inhibition (IC50). For `COc1ccc2c(c1OC)CN1CCc3cc4c(cc3C1C2)OCO4` (centres undefined) [9,10-dimethoxy-5,8,13,13a-tetrahydro-6H-[1,3]dioxolo[4,5-g]isoquino[3,2-a]isoquinoline], half-maximal inhibition (IC50) required 8.4 nM.

Regarding `COc1ccc2c(c1OC)CN1CCc3cc(O)c(O)cc3C1C2` (centres undefined), 969 nM corresponded to half-maximal inhibition (IC50).

With `COc1cc2c(cc1OC)[C@H]1Cc3ccc(OC)c(O[C@@H]4O[C@H](CO)[C@@H](O)[C@H](O)[C@H]4O)c3CN1CC2`, inhibition was half-maximal at 13 nM (IC50). Regarding `COc1ccc2c(c1O)CN1CCc3cc4c(cc3[C@H]1C2)OCO4` [R-(+)-Tetrahydroberberrubine], half-maximal inhibition (IC50) was put at 6.8 nM. Next, `COc1ccc2c(c1OC(=O)c1ccccc1OC(C)=O)CN1CCc3cc4c(cc3C1C2)OCO4` (centres undefined): 555 nM.
